The nature of series [1]: Kinetic aqueous solubility of the compound in pH 7.4 PBS buffer by UV/Visible absorbance analysis. Type of series: physicochemical. Conditions: read-out: Kinetic_solubility. The procedure, abridged: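 Kinetic solubility determined in PBS at pH 7.4 by UV/Vis absorbance, reported in μM.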
A further series concerns the target T1, Cytochrome P450 1A2 (Homo sapiens, UniProt P05177).
T1 sequence (P05177 whole entry): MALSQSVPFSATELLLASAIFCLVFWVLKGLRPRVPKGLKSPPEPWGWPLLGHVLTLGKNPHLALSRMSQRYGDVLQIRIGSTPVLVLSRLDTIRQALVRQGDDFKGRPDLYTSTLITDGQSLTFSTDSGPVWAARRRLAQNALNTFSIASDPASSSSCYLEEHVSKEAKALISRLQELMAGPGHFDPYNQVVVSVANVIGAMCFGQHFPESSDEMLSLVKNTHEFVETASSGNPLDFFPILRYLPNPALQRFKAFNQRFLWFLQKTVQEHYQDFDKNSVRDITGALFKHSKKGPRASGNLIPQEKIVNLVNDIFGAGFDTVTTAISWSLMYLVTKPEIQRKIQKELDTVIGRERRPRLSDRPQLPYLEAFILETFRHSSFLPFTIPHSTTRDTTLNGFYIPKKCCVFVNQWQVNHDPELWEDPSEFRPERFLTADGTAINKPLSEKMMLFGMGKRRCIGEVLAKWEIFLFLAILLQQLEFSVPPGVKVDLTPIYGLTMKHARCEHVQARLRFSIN
In words: Inhibition of recombinant CYP1A2 (unknown origin) by fluorescence-based assay. The format is ADME. In short, it runs like this: (§1)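 Recombinant CYP isoforms (five tested) screened for inhibition in fluorescence-based assays; IC50 in μM.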

The next series deals with Cytochrome P450 3A4 (Homo sapiens, UniProt P08684). The series is described as follows: Inhibition of recombinant CYP3A4 (unknown origin) by fluorescence-based assay. Type of series: ADME.
For the next series, the target named is Cytochrome P450 2D6 (Homo sapiens, UniProt P10635). The series is described as follows: Inhibition of recombinant CYP2D6 (unknown origin) by fluorescence-based assay. Type of series: ADME. In short, it runs like this:
as §1

The target in another series is Gamma-secretase. In words: Modulation of gamma secretase in human SH-SY5Y cells overexpressing wild type APP751 assessed as inhibition of amyloid beta (35 to 42 residues) formation incubated for overnight by ELISA. Type of series: cell-based. In short, it runs like this:
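SHSY5Y-APP751 cells plated at 75K/well and incubated overnight at 37 °C, then treated 24 h over 10 concentrations ([…]–10 μM, 1:3.16 steps, in duplicate). Medium Aβ42 measured by sandwich ELISA (Aβ35–42 capture, AP-conjugated Aβ1–12 detection, CDP-Star luminescence) against an Aβ42 standard curve.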

Series [2] in a line: Metabolic stability in human liver microsomes assessed as parent compound remaining at 1 uM incubated for 30 mins. Type of series: ADME, Microsome. Particulars: microsomes, 0.5 h, 1 µM. In short, it runs like this: (§2)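 Test compound at 1 μM incubated 30 min with human, rat or mouse liver microsomes (1 mg/mL); parent remaining expressed as %.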
The nature of series [3]: Metabolic stability in rat liver microsomes assessed as parent compound remaining at 1 uM incubated for 30 mins. Type of series: ADME, Microsome. Conditions: 0.5 h. In short, it runs like this:
as §2
In general terms: Liver microsomes are a subcellular fraction often used to study metabolism.

The target of the next series is Cytochrome P450 2C19 (Homo sapiens, UniProt P33261). In words: Inhibition of recombinant CYP2C19 (unknown origin) by fluorescence-based assay. The format is ADME. In short, it runs like this:
as §1

Another series addresses Cytochrome P450 2C9 (Homo sapiens, UniProt P11712). In words: Inhibition of recombinant CYP2C9 (unknown origin) by fluorescence-based assay. Type of series: ADME. The procedure, abridged: as §1
A short description of series [4]: Metabolic stability in mouse liver microsomes assessed as parent compound remaining at 1 uM incubated for 30 mins. Type of series: ADME, Microsome. Conditions: 0.5 h. In short, it runs like this: as §2
The nature of series [5]: Apparent permeability from apical to basolateral membrane in MDCK-MDR1 cells. Particulars: dog. Type of series: ADME, cell-based, Canis lupus familiaris. In short, it runs like this: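 Apical-to-basolateral apparent permeability (×10⁻⁶ cm/s) measured across MDR1-MDCK cell monolayers.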
For series [6], the target named is Voltage-gated inwardly rectifying potassium channel KCNH2 (Homo sapiens, UniProt Q12809). In words: Inhibition of human ERG expressed in HEK293 cells by patch clamp assay. The format is cell-based.

Here are results for 12 molecules from ChEMBL document CHEMBL4699542, “Design and synthesis of novel methoxypyridine-derived gamma-secretase modulators” (Bioorg Med Chem, 2020).

In brackets after ≈: the same amount, converted by molar mass.

As a reminder, the IC50 is the midpoint of a concentration-inhibition curve.

Chain of Cytochrome P450 2D6 (P10635 whole entry): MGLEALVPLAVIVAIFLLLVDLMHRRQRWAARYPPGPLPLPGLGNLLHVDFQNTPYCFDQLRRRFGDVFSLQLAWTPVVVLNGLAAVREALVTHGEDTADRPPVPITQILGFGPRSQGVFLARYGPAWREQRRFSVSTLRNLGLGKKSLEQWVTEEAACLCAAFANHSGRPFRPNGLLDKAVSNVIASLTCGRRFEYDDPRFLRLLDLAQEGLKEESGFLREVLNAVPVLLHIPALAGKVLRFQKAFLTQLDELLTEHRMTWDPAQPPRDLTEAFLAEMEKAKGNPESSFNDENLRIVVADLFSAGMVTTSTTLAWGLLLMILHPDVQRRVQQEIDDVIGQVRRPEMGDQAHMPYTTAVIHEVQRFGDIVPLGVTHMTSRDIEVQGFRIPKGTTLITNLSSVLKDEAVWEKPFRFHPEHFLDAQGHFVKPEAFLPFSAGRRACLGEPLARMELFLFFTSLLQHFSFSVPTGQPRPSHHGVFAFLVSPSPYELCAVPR
Chain of Cytochrome P450 2C19 (P33261 whole entry): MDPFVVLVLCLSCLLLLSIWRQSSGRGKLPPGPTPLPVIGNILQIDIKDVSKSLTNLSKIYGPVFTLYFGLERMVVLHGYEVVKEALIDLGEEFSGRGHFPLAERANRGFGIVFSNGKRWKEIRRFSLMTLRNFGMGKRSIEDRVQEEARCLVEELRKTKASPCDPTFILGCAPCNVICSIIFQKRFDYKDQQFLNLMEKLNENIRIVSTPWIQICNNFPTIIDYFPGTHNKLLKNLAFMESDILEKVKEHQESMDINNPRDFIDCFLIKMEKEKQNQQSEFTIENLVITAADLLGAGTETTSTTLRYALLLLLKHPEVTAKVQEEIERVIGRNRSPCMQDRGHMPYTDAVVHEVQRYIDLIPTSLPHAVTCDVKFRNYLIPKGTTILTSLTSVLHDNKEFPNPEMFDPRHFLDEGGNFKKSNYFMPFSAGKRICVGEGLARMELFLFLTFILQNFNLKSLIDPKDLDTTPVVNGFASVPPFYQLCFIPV
Chain of Cytochrome P450 3A4 (P08684 whole entry): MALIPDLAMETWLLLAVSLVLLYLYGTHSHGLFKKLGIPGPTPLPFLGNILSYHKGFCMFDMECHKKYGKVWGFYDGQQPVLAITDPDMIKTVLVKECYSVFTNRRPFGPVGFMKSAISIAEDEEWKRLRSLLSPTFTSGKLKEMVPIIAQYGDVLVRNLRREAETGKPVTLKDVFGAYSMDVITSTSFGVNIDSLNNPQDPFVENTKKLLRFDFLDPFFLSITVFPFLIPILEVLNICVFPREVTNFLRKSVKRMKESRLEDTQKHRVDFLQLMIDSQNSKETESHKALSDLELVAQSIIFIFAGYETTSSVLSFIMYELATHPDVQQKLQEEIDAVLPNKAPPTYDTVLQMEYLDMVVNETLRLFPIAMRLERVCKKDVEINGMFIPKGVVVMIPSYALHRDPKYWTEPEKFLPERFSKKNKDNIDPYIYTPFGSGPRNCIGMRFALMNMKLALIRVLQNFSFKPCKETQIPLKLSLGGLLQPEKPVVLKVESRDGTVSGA
Chain of Cytochrome P450 2C9 (P11712 whole entry): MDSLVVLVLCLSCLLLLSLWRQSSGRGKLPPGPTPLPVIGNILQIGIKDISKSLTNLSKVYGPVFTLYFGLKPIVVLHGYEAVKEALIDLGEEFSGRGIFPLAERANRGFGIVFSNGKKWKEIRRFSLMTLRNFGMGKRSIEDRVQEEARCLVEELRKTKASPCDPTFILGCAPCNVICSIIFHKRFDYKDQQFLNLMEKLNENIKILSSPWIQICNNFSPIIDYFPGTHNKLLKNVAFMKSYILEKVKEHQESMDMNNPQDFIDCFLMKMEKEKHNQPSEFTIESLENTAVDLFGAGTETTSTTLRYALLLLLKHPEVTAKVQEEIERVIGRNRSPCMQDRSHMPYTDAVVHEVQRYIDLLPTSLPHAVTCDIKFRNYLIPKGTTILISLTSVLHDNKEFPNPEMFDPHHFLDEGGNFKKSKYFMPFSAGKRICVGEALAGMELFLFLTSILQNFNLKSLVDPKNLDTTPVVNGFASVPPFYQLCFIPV
Chain of Voltage-gated inwardly rectifying potassium channel KCNH2 (Q12809 whole entry): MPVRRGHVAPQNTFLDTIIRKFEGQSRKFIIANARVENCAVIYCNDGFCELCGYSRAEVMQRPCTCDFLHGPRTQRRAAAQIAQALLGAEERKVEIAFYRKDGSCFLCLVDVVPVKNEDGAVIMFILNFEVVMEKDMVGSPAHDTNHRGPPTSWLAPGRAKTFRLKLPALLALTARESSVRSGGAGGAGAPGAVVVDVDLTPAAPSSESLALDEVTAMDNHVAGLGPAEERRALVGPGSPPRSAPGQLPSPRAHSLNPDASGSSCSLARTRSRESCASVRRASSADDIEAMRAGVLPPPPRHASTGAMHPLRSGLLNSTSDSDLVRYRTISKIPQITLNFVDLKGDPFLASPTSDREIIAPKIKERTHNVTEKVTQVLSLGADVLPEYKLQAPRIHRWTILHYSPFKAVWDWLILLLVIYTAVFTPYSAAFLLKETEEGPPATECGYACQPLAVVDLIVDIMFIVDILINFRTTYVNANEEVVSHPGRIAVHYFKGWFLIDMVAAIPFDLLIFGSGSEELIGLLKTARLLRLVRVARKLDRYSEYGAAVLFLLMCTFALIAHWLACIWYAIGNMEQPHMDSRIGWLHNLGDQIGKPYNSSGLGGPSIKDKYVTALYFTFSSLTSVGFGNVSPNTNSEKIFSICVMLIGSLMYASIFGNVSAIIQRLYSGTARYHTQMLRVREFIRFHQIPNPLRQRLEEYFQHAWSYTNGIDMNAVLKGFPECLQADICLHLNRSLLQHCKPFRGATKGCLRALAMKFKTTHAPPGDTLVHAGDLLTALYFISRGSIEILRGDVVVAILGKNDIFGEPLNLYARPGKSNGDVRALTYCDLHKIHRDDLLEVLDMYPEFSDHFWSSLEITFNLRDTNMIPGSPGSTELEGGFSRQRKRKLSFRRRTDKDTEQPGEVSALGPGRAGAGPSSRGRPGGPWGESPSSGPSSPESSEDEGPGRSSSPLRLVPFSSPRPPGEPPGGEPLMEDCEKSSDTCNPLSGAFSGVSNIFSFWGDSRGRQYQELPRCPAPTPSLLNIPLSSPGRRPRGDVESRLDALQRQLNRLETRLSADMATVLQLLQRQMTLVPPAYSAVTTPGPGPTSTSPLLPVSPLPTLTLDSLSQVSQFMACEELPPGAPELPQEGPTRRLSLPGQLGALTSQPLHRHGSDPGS

Turning to `CCn1nc2c(c1Nc1nc(-c3ccc(-n4cnc(C)c4)c(OC)n3)cs1)CCCCC2`, in series [1], the solubility kinetic came out at 4.3 µM (≈ 1.93 µg/mL). The concentration for half-maximal inhibition (IC50) at Cytochrome P450 1A2 was over 100 µM; on Cytochrome P450 3A4 it was 11000 nM; on Cytochrome P450 2D6, over 100 µM; on Gamma-secretase it was 32 nM; at Cytochrome P450 2C19, 85 µM; at Cytochrome P450 2C9, 37 µM. The Stabilty in series [2] turned out to be 0.1%; in [3], 41%; in [4], 15%.
On to `CCn1nc2c(c1Nc1nc(-c3ccc(-n4cnc(C)c4)c(OC)n3)cs1)CCC2(C)C`, for which the solubility kinetic in series [1] is 8.8 µM (≈ 3.96 µg/mL). Also, the IC50 at Cytochrome P450 1A2 is over 100 µM; at Cytochrome P450 3A4, 750 nM; on Cytochrome P450 2D6, over 100 µM; on Gamma-secretase, 109 nM; on Cytochrome P450 2C19, 15 µM; on Cytochrome P450 2C9, 48 µM. Also, the results for the Stabilty in [2], in series [3] and in series [4] were 31%, 61% and 49%, respectively.
As for `COc1nc(-c2csc(Nc3c4c(nn3CC(F)(F)F)CCC4)n2)ccc1-n1cnc(C)c1`, the solubility kinetic in series [1] came out at 22 µM (≈ 10.5 µg/mL). Further, the concentration for half-maximal inhibition (IC50) was 27 µM at Cytochrome P450 1A2; 1400 nM at Cytochrome P450 3A4; over 100 µM at Cytochrome P450 2D6; 36 nM on Gamma-secretase; 7.1 µM at Cytochrome P450 2C19; 11 µM at Cytochrome P450 2C9. In series [5], the Papp is on record as 17.6 10^-6 cm/s. Moreover, the Stabilty in series [2] is recorded as 66%; in [3], 72%; in [4], 46%.
With `COc1nc(-c2csc(Nc3c4c(nn3CCO)CCCC4)n2)ccc1-n1cnc(C)c1`, the 50% inhibitory concentration (IC50) was 2630 nM in series [6]; over 100 µM at Cytochrome P450 1A2; 30000 nM on Cytochrome P450 3A4; over 100 µM on Cytochrome P450 2D6; 144 nM on Gamma-secretase; 76 µM on Cytochrome P450 2C19. In addition, the IC50 on Cytochrome P450 2C9 is over 100 µM. In addition, the solubility kinetic in series [1] came out at 31 µM (≈ 14 µg/mL). Also, the Papp in series [5] is reported as 18 10^-6 cm/s. The Stabilty in series [2] is listed as 40%; in series [3], 78%; in series [4], 58%.
In the case of `COc1nc(-c2csc(Nc3c4c(nn3CCF)CCC4)n2)ccc1-n1cnc(C)c1`, the IC50 is 2880 nM in series [6]; over 100 µM at Cytochrome P450 1A2; 10500 nM on Cytochrome P450 3A4; over 100 µM on Cytochrome P450 2D6; 64 nM on Gamma-secretase; 35 µM at Cytochrome P450 2C19. Moreover, at Cytochrome P450 2C9, the concentration for half-maximal inhibition (IC50) was over 100 µM. For the same molecule, the solubility kinetic in series [1] amounted to 23 µM (≈ 10.1 µg/mL). The figures for the Stabilty in [2], in series [3] and in [4] were 58%, 68% and 60%, respectively.
As to `COc1nc(-c2csc(Nc3cc(C(C)(C)C)nn3C(C)C)n2)ccc1-n1cnc(C)c1`, the solubility kinetic in series [1] came to 23 µM (≈ 10.4 µg/mL). The 50% inhibitory concentration (IC50) on Cytochrome P450 1A2 was over 100 µM; on Cytochrome P450 3A4, 2300 nM; on Cytochrome P450 2D6, over 100 µM; at Gamma-secretase, 64 nM; on Cytochrome P450 2C19 it was 14 µM; on Cytochrome P450 2C9 it was 14 µM. In addition, the Stabilty in [2] was 21%; in series [3] it was 75%; in series [4] it was 40%.
For `COc1nc(-c2csc(Nc3c4c(nn3CCO)CCC4)n2)ccc1-n1cnc(C)c1`, in series [1], the solubility kinetic is 29 µM (≈ 12.7 µg/mL). Besides, the IC50 at Cytochrome P450 1A2 is over 100 µM; on Cytochrome P450 3A4, under 50 nM; on Cytochrome P450 2D6, over 100 µM; on Gamma-secretase, 75 nM; at Cytochrome P450 2C19, 9.2 µM; at Cytochrome P450 2C9, 50 µM. Moreover, the values for the Stabilty in [2], in series [3] and in series [4] were 42%, 86% and 73%, respectively.
On to `COc1nc(-c2csc(Nc3cc(C(C)(C)C)nn3CC(F)(F)F)n2)ccc1-n1cnc(C)c1`, for which the solubility kinetic in series [1] came to 1.7 µM (≈ 0.836 µg/mL). The IC50 is 18 µM on Cytochrome P450 1A2; 1000 nM at Cytochrome P450 3A4; over 100 µM on Cytochrome P450 2D6; 73 nM on Gamma-secretase; 9 µM on Cytochrome P450 2C19; 20 µM on Cytochrome P450 2C9. Also, the Stabilty in [2] amounted to 47%; in [3] it was 90%; in series [4], 93%.
Consider `COc1nc(-c2csc(Nc3cc(C(C)(C)C)nn3CCF)n2)ccc1-n1cnc(C)c1`, for which the solubility kinetic in series [1] is 3.3 µM (≈ 1.5 µg/mL). Moreover, the 50% inhibitory concentration (IC50) was 64 µM on Cytochrome P450 1A2; 40 nM on Cytochrome P450 3A4; over 100 µM on Cytochrome P450 2D6; 73 nM on Gamma-secretase; 3.3 µM at Cytochrome P450 2C19; 4.1 µM at Cytochrome P450 2C9. The results for the Stabilty in series [2], in series [3] and in series [4] were 49%, 86% and 67%, respectively.
Consider `CCn1nc2c(c1Nc1nc(-c3ccc(-n4cnc(C)c4)c(OC)n3)cs1)C(C)CC2(C)C` (racemic), for which, in series [1], the solubility kinetic came to 9.2 µM (≈ 4.27 µg/mL). The half-maximal inhibitory concentration (IC50) at Cytochrome P450 1A2 is over 100 µM; on Cytochrome P450 3A4, 1500 nM; at Cytochrome P450 2D6 it was over 100 µM; on Gamma-secretase, 72 nM; on Cytochrome P450 2C19 it was 33 µM; at Cytochrome P450 2C9 it was 35 µM. Besides, the Stabilty is on record as 12% in series [2], 38% in series [3] and 21% in [4].
For the molecule `COc1nc(-c2csc(Nc3c4c(nn3CC(C)(C)O)CCCC4)n2)ccc1-n1cnc(C)c1`, the solubility kinetic in series [1] is 22 µM (≈ 10.6 µg/mL). The IC50 at Cytochrome P450 1A2 was over 100 µM; on Cytochrome P450 2D6 it was over 100 µM; on Gamma-secretase, 38 nM; on Cytochrome P450 2C19, 3.9 µM; on Cytochrome P450 2C9, 9 µM. In series [5], the Papp was 17.5 10^-6 cm/s. The Stabilty in series [2] is 12%; in series [3], 57%; in series [4], 78%.
`COc1nc(-c2csc(Nc3c4c(nn3CCCO)CCCC4)n2)ccc1-n1cnc(C)c1`: the solubility kinetic in series [1] is 23 µM (≈ 10.7 µg/mL). Moreover, the IC50 at Cytochrome P450 1A2 is over 100 µM; on Cytochrome P450 3A4, 2200 nM; at Cytochrome P450 2D6, over 100 µM; on Gamma-secretase, 50 nM; at Cytochrome P450 2C19, 31 µM; on Cytochrome P450 2C9 it was over 100 µM. Besides, the Stabilty in [2] is 17%; in series [3], 52%; in series [4], 32%.
